Assay outcomes as filed in PubChem.
Sampled rows, rich in hits. Any-hit rate of the full collection: about 2.1%.
Hck-Nef inh: blocks Nef-activated human Hck kinase | inhibition, % at 20 µM | Recombinant Hck-YEEI plus Nef, Z-Lyte FRET kinase assay | hit rate 0.68% among 220,000 | AID 463187;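 active = Hck-Nef kinase inhibition above about 50%, limit read from the data; inactive = inhibition below that limit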;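 note: 0% = DMSO with Hck plus Nef and 100% = Hck alone without Nef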
Target sequence (P08631 whole entry, looked up): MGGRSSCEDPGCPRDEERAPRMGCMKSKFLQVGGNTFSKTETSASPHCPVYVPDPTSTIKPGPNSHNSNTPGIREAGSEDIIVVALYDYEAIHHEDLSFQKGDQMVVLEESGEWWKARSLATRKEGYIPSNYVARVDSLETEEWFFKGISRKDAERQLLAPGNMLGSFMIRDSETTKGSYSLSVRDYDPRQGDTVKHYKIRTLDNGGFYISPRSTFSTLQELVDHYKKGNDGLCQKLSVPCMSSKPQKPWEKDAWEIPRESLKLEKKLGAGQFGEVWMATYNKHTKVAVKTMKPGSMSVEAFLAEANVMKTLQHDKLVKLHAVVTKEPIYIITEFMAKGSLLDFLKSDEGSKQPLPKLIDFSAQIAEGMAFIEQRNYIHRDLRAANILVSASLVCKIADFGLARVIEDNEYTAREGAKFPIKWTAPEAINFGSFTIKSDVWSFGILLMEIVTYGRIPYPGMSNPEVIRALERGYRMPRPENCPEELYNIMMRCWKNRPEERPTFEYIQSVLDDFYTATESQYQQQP
Tb hexokinase: blocks Trypanosoma brucei hexokinase 1 activity; recombinant TbHK1, G6PDH-coupled NADH A340; inhibition, % at 10 µM; hit rate 0.11% among 220,000;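 active = inhibition of 50% or more in the single-dose primary screen; inactive = inhibition below 50%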
p97 ATPase inh: human p97 ATPase inhibition | recombinant p97 ATPase, Kinase-Glo ATP luminescence, 3 h | inhibition, % at 8 µM | hit rate 0.42% among 220,000; in the data active = inhibition above about 15%;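 note: 0% = DMSO vehicle and 100% = wells lacking enzyme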
Runt-CBFb FRET: blocks binding of human RUNX1 Runt domain to CBFb | Q01196+Q13951 | Cerulean-Runt/Venus-CBFb FRET ratio 530/480, 1 h | inhibition, % at 20 µM | hit rate 0.46% among 220,000;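 active = inhibition over about 50% at 20 µM in the single-dose screen, limit read from the data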;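 note: 0% = DMSO wells and 100% = excess unlabeled CBFb competitor control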
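System: Cerulean-labeled Runt domain protein | Quantity: 100 nM of each labeled protein | Schedule: 1 h compound exposure, room temperature | Detection: Fluorescence energy transfer, 422 nm excitation, 530/480 nm emission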
Runt-SMMHC FRET: blocks binding of human RUNX1 Runt domain to CBFb-SMMHC | hit rate 0.74% among 220,000 | inhibition, % at 20 µM | AID 1434 | Q01196+Q13951 | Cerulean-Runt/Venus-CBFb-SMMHC FRET ratio 530/480, 1 h;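 active = mean inhibition across duplicate retests at 20 µM reaching about 50%, limit read from the data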;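 note: 0% = DMSO wells and 100% = wells with excess untagged CBFb-SMMHC; inhibitors lower the FRET ratio by blocking Runt binding to CBFb-SMMHC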
RanGTP-Imp inh: inhibitors of RanGTP-importin-beta interaction, primary screen, biochemical, FRET, CFP-Ran, YFP-importin-beta, homogeneous | AID 2216 | cell-free CFP-Ran/YFP-importin-beta FRET ratio | inhibition, % (test concentration not listed) | hit rate 1.1% among 300,000;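 active = more than half of the replicate wells show a fall in the fluorescence ratio signal beyond about 16%, limit read from the data, passing the limit was not always enough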;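 note: 0% = DMSO wells and 100% = Ran loaded with GDP instead of GTP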
G6PDH ctr: counter-screen for TbHK1 inhibitors: Leuconostoc G6PDH inhibition; AID 2516; shares compounds with Tb hexokinase; inhibition, % at 10 µM; purified G6PDH, NADH absorbance, 1 h; hit rate 7% among 210;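 active = at least 50% inhibition in the glucose-6-phosphate dehydrogenase coupled counterscreen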
TbHK1 rescreen: T. brucei hexokinase 1 inhibition, rescreen | shares compounds with Tb hexokinase | recombinant TbHK1, G6PDH-coupled NADH A340 absorbance | inhibition, % at 10 µM | hit rate 10% among 210 | AID 2560;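 active = inhibition of at least 50% in both of the two screening runs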;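 note: 0% and 100% set by the maximum and minimum signal control wells on each plate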
p97 inh conf: human p97 ATPase inhibition, confirmation | shares compounds with p97 ATPase inh | recombinant p97 ATPase, Kinase-Glo ATP luminescence | inhibition, % at 8 µM | hit rate 44% among 760;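 active = percent inhibition of p97 ATPase above a set limit, the primary screen's mean plus 3 SD, cut at about 15% in these data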;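 note: 0% = DMSO wells and 100% = wells lacking p97 protein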
Runt-CBFb TRFRET: Runt-CBFb binding inhibition; shares compounds with Runt-CBFb FRET; TR-FRET RUNX1 Runt domain-CBFb binding; inhibition, % at 20 µM; hit rate 20% among 480; in the data active = inhibition above about 40%
Hck-Nef confirm: Hck-Nef kinase inhibition, confirmation | shares compounds with Hck-Nef inh | Recombinant Hck-YEEI:Nef, Z-Lyte FRET kinase assay | calls only at 10 µM | hit rate 28% among 1,300 | AID 463188;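 active = average inhibition of at least 50%, with Z-scores no higher than 3 in both the phospho-tyrosine peptide and fluorescence counterscreens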
Numbers without * were called inactive; ! = repeats disagree.

Screening CSc1ccccc1OCc1cc(C(=O)NCCN2CCCc3ccccc32)no1 returned RanGTP-Imp inh 2.1.
CCc1cc(Cn2nc(-c3ccccc3)cc2C(=O)NCc2ccccc2OC)on1 was read as RanGTP-Imp inh -4.1.
For Cc1ccccc1OCc1n(CC(=O)OC2CC(C)CCC2C(C)C)c2ccccc2[n+]1C (configuration not stated) the results were Hck-Nef inh 30.6, Tb hexokinase 75.6*!, p97 ATPase inh 8.3, Runt-CBFb FRET -2.0, Runt-SMMHC FRET -1.6, RanGTP-Imp inh 2.6, G6PDH ctr 38.8 and TbHK1 rescreen 29.8.
`CC(=O)Nc1ccc2cc3ccc(NC(C)=O)cc3nc2c1` gave Hck-Nef inh -31.0, Tb hexokinase -14.4, p97 ATPase inh 34.2*, Runt-CBFb FRET 15.3, RanGTP-Imp inh 37.2* and p97 inh conf 24.0*.
Cc1cc(-c2nnc(SCC(=O)NC3CC3)n2C(C)C)cs1 was read as RanGTP-Imp inh -1.7.
`CC1(C)C(=O)NCCN1C(=O)CC1C(=O)NCCN1Cc1cccc(C(F)(F)F)c1` (configuration not stated) gave RanGTP-Imp inh 3.8.
For COc1cccc(C(c2c(N)[nH]c(=S)[nH]c2=O)c2c(N)[nH]c(=S)[nH]c2=O)c1 the results were Hck-Nef inh -22.2, Tb hexokinase -8.9, p97 ATPase inh 10.2, Runt-CBFb FRET 50.9*, Runt-SMMHC FRET 18.7, RanGTP-Imp inh 0.9 and Runt-CBFb TRFRET 56.1*.
Screening O=C(COC(=O)CN1C(=O)C2CCCCC2C1=O)NNC(=O)c1ccc(Cl)cc1 (configuration not stated) returned RanGTP-Imp inh 0.9.
`CCOC(=O)c1c(C)nsc1NC(=O)c1ccco1` gave RanGTP-Imp inh 3.9.
Cc1ccc(-c2nc(N)s[n+]2-c2ccccc2)cc1 was read as Hck-Nef inh 101.0*, Tb hexokinase 98.1*, p97 ATPase inh -2.1, Runt-CBFb FRET 9.3, Runt-SMMHC FRET 65.1*, RanGTP-Imp inh 5.8, G6PDH ctr 14.5, TbHK1 rescreen 94.9* and Hck-Nef confirm active.
Screening COc1ccccc1OCCNC(=O)c1cccc(S(=O)(=O)N2CC(C)OC(C)C2)c1 (configuration not stated) returned RanGTP-Imp inh -2.3.
C(=N\Nc1nc2ccccc2[nH]1)/c1c[nH]c2ccccc12 was read as Hck-Nef inh 0.7, Tb hexokinase -27.7, p97 ATPase inh 15.1*, Runt-CBFb FRET 2.6, Runt-SMMHC FRET 3.7, RanGTP-Imp inh 3.3 and p97 inh conf 8.2.
`CCCn1c(=O)cc(N)n(-c2ccc(OC(F)(F)F)cc2)c1=O` gave RanGTP-Imp inh 6.0.
Screening CCN(CC)CCCN1C(=O)c2oc3ccccc3c(=O)c2C1c1cccnc1 (configuration not stated) returned Hck-Nef inh 16.0, Tb hexokinase 53.6*, p97 ATPase inh 1.4, Runt-CBFb FRET 0.6, Runt-SMMHC FRET -2.5, RanGTP-Imp inh 3.7, G6PDH ctr -16.8 and TbHK1 rescreen -9.8.
Screening CC(OC(=O)C1CCN(S(=O)(=O)c2ccc(Cl)cc2)CC1)C(=O)NC1CCCCC1C (configuration not stated) returned RanGTP-Imp inh -2.6.
`CCOc1ccc(N2C(=O)C(=O)/C(=C(/O)c3ccccc3)C2c2ccccc2[N+](=O)[O-])cc1` (configuration not stated) gave Hck-Nef inh -2.0, Tb hexokinase -17.3, p97 ATPase inh 8.7, Runt-CBFb FRET 13.9, Runt-SMMHC FRET 2.7 and RanGTP-Imp inh -0.4.
Screening Cn1nc(-c2ccccn2)nc2c(=O)n(C)c(=O)nc1-2 returned Hck-Nef inh 17.5, Tb hexokinase 70.1*, p97 ATPase inh 34.0*, Runt-CBFb FRET -8.1, Runt-SMMHC FRET -28.2, RanGTP-Imp inh -4.3, G6PDH ctr inconclusive, TbHK1 rescreen 40.9 and p97 inh conf 33.3*.
O=c1c2ccccc2sn1-c1nccs1 was read as Hck-Nef inh -26.5, Tb hexokinase 71.8*, p97 ATPase inh -2.1, Runt-CBFb FRET 50.1*, Runt-SMMHC FRET 79.5*, RanGTP-Imp inh 7.8, G6PDH ctr -12.4, TbHK1 rescreen 74.0* and Runt-CBFb TRFRET -7.8.
COc1cccc(/C=N/NC(=O)c2ccc3nc[nH]c3c2)c1O was read as Hck-Nef inh -11.0, Tb hexokinase -22.4, p97 ATPase inh 3.6, Runt-CBFb FRET 4.0, Runt-SMMHC FRET 6.2 and RanGTP-Imp inh 6.0.
Screening CN(C)c1ccc(/C=N/NC(N)=S)cc1[N+](=O)[O-] returned Hck-Nef inh 31.3, Tb hexokinase -60.4, p97 ATPase inh -2.3, Runt-CBFb FRET -1.7, Runt-SMMHC FRET 0.1 and RanGTP-Imp inh 0.2.
O=C(N/N=C/c1coc2ccccc2c1=O)c1cc(O)cc(O)c1 was read as Hck-Nef inh 62.7*, Tb hexokinase 6.8, p97 ATPase inh 30.4*, Runt-CBFb FRET -12.0, Runt-SMMHC FRET -46.5, p97 inh conf 32.9* and Hck-Nef confirm active.
`CC(C)C1Cc2c(C#N)c(N)sc(=S)c2CO1` (configuration not stated) gave Hck-Nef inh 4.0, Tb hexokinase 18.8, p97 ATPase inh -1.3, Runt-CBFb FRET 3.0, Runt-SMMHC FRET -46.2 and RanGTP-Imp inh -10.3.
For CN1C(=O)C(Cl)(Cl)C(=O)c2ccccc21 the results were Hck-Nef inh -5.4, Tb hexokinase 75.0*, p97 ATPase inh 3.6, Runt-CBFb FRET 54.0*, Runt-SMMHC FRET 55.3, RanGTP-Imp inh 3.4, G6PDH ctr 32.9, TbHK1 rescreen 32.7 and Runt-CBFb TRFRET 5.2.
`O=C(O)c1cc(N2N=C(C(F)(F)F)/C(=C/C=C/c3ccco3)C2=O)ccc1Cl` gave Hck-Nef inh 96.8*, Tb hexokinase 15.8, p97 ATPase inh 13.4, Runt-CBFb FRET 52.8*, Runt-SMMHC FRET 39.3, Runt-CBFb TRFRET 92.1* and Hck-Nef confirm active.
c1ccc(CNc2ncnc3nc[nH]c23)nc1 was read as Hck-Nef inh 2.0, Tb hexokinase 6.9, p97 ATPase inh 2.9, Runt-CBFb FRET -1.3, Runt-SMMHC FRET 1.0 and RanGTP-Imp inh 2.7.
